Results from ChEMBL document CHEMBL1156706, “Structure-activity relationships of novel heteroaryl-acrylonitriles as cytotoxic and antibacterial agents” (Eur J Med Chem, 2008).
In brackets after ≈: the same amount, converted by molar mass.

Tests used:
[1] = Aqueous solubility in phosphate buffered saline at pH 7.4 after 24 hrs; assay type: physicochemical
How it was run: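 Solid added in excess to Dulbecco's PBS, pH 7.4, and stirred in the dark 24 h at room temperature. Suspension filtered through a 0.22 filter. Filtrate absorbance read at each compound's λmax, and dissolved concentration calculated from the extinction coefficient at that wavelength.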

RT-4 = test: Cytotoxicity against human RT4 cells after 96 hrs by microtiter assay; assay type: functional, cell-based; details: RT-4, 96 h
How it was run: (§1)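 DSMZ cell lines in RPMI 1640 with 10% FCS. DMF stocks diluted 1000-fold into medium. Continuous exposure 96 h at 37 °C, 5% CO2. Adherent cells stained with crystal violet. IC50 (50% growth inhibition vs untreated control) obtained by least-squares fitting of dose–response curves, averaging 2–5 independent determinations.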

RT-112 = test: Cytotoxicity against human RT112 cells after 96 hrs by microtiter assay; assay type: functional, cell-based; details: RT-112, 96 h; how it was run: as §1
5637 = test: Cytotoxicity against human 5637 cells after 96 hrs by microtiter assay; assay type: functional, cell-based; details: Homo sapiens, 5637, 96 h; how it was run: as §1
[2] = Cytotoxicity against human KYSE70 cells after 96 hrs by microtiter assay; assay type: functional, cell-based; details: KYSE-70, 96 h; how it was run: as §1
KYSE-510 = test: Cytotoxicity against human KYSE510 cells after 96 hrs by microtiter assay; assay type: functional, cell-based; details: KYSE-510, 96 h; how it was run: as §1
[3] = Cytotoxicity against human KYSE520 cells after 96 hrs by microtiter assay; assay type: functional, cell-based; details: KYSE-520, 96 h; how it was run: as §1
YAPC = test: Cytotoxicity against human YAPC cells after 96 hrs by microtiter assay; assay type: functional, cell-based; how it was run: as §1
DAN-G = test: Cytotoxicity against human DAN-G cells after 96 hrs by microtiter assay; assay type: functional, cell-based; how it was run: as §1
SISO = test: Cytotoxicity against human SISO cells after 96 hrs by microtiter assay; assay type: functional, cell-based; how it was run: as §1
[4] = Cytotoxicity against human LCLC-103H cells after 96 hrs by microtiter assay; assay type: functional, cell-based; how it was run: as §1
MCF7 = test: Cytotoxicity against human MCF7 cells after 96 hrs by microtiter assay; assay type: functional, cell-based; details: MCF7, 96 h; how it was run: as §1
A-427 = test: Cytotoxicity against human A427 cells after 96 hrs by microtiter assay; assay type: functional, cell-based; details: A-427, 96 h; how it was run: as §1
Enterococcus hirae = test: Antibacterial activity against Enterococcus hirae NCTC 10541 after 24 hrs; assay type: functional, organism-based; details: NCTC 10541, 24 h
How it was run: (§2)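 Overnight culture diluted in Mueller–Hinton broth to 10^5 CFU/ml. Compounds dissolved in DMSO and diluted twofold in broth over 0.24–62.5 […]. Tubes inoculated and incubated 24 h at 37 °C. MIC taken as the lowest concentration with no visible growth. Clear tubes were subcultured onto Mueller–Hinton agar, and MBC was taken as the minimal concentration killing the organisms after 24 h.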

Staphylococcus aureus = test: Antibacterial activity against Staphylococcus aureus NCTC 4163 after 24 hrs; assay type: functional, organism-based; details: NCTC 4163, 24 h; how it was run: as §2
[5] = test system: Staphylococcus epidermidis; test: Antibacterial activity against Staphylococcus epidermis NCTC 14990 after 24 hrs; assay type: functional, organism-based; details: NCTC 14990, 24 h; how it was run: as §2

solubility at 24 h [1] [µM] | MIC (Enterococcus hirae) [µM] | MIC (Staphylococcus aureus) [µM] | MIC [5] [µM] | Compound | IC50 (RT-4) [nM] | IC50 (RT-112) [nM] | IC50 5637 [nM] | IC50 [2] [nM] | IC50 (KYSE-510) [µM] | IC50 [3] [nM] | IC50 (YAPC) [nM] | IC50 (DAN-G) [nM] | IC50 (SISO) [nM] | IC50 [4] [nM] | IC50 (MCF7) [nM] | IC50 (A-427) [nM]
< 0.1 | > 210 | 210 (≈ 62.4 µg/mL) | 210 (≈ 62.4 µg/mL) | N#C/C(=C\c1ccc([N+](=O)[O-])s1)c1nc2ccccc2o1 | 6570 | 3880 | 3910 | 5300 | 22.6 | 2760 | 1700 | 12600 | 14100 | 12100 | 5690 | 2330
< 0.1 | > 200 | 12 (≈ 3.76 µg/mL) | 12 (≈ 3.76 µg/mL) | N#C/C(=C\c1ccc([N+](=O)[O-])s1)c1nc2ccccc2s1 | 920 | 750 | 620 | 510 | 0.93 | 460 | 420 | 720 | 640 | 880 | 830 | 380
– | – | – | – | N#C/C(=C\c1ccc([N+](=O)[O-])cc1)n1cnc2ccccc21 | 2560 | 2200 | 2200 | 2630 | 2.41 | 1920 | 2430 | 1530 | 4340 | 1710 | 2470 | 1700
< 0.1 | > 222 | 111 (≈ 31.2 µg/mL) | 111 (≈ 31.2 µg/mL) | N#C/C(=C\c1ccc([N+](=O)[O-])o1)c1nc2ccccc2o1 | 3980 | 1410 | 1650 | 2910 | 7 | 1680 | 2860 | 3000 | 2860 | 1330 | 2870 | 1130
– | – | – | – | O=C(Cn1cnc2ccccc21)NC(O)c1ccc([N+](=O)[O-])s1 (stereo unspecified) | 2960 | 13700 | 33700 | 57400 | 140 | 24200 | 22400 | 9600 | 11700 | 7460 | 13100 | 228000
– | – | – | – | Cc1cc2nc(/C(C#N)=C/c3ccc([N+](=O)[O-])s3)[nH]c2cc1C | 140 | 120 | 50 | 50 | 0.12 | 60 | 40 | 200 | 100 | 30 | 130 | 20
0.5 (≈ 0.149 µg/mL) | 210 (≈ 62.4 µg/mL) | 6.4 (≈ 1.9 µg/mL) | 3.2 (≈ 0.951 µg/mL) | N#C/C(=C\c1ccc([N+](=O)[O-])s1)c1nc2cccnc2[nH]1 | 330 | 620 | 170 | 380 | 0.74 | 320 | 300 | 620 | 530 | 110 | 200 | 110
1.4 (≈ 0.394 µg/mL) | – | – | – | N#C/C(=C\c1ccc([N+](=O)[O-])o1)c1nc2cccnc2[nH]1 | 1760 | 1110 | 1080 | 1330 | 5.46 | 1580 | 1020 | 1810 | 720 | 410 | 1390 | 750
– | – | – | – | N#C/C(=C\c1csc(Br)c1)c1nc2ccccc2[nH]1 | > 40000 | > 40000 | > 40000 | > 40000 | > 40 | > 40000 | > 40000 | > 40000 | > 40000 | 22800 | > 40000 | > 40000
– | – | – | – | N#C/C(=C\c1cccc([N+](=O)[O-])c1)n1cnc2ccccc21 | 4020 | 4160 | 4010 | 4060 | 3.09 | 2300 | 3390 | 2260 | 6570 | 3480 | 2610 | 2860
– | – | – | – | O=C(Cn1cnc2ccccc21)NC(O)c1ccc([N+](=O)[O-])o1 (stereo unspecified) | 31200 | 3900 | 5910 | 5570 | 9.49 | 5140 | 5660 | 4180 | 3220 | 1780 | 5370 | 5900
– | – | – | – | N[C@@H](Cc1ccc(N(CCCl)CCCl)cc1)C(=O)O [MELPHALAN] | 14200 | 4690 | 310 | 16200 | 8.18 | 10500 | 5950 | 2650 | 1000 | 4000 | 3710 | 5130
